Experiments:
Assay type in all cases: functional
786-0 = test: Growth inhibition of human 786-0 cells assessed as cell growth at 10^-6 M incubated for 48 hrs by sulforhodamine B assay; conditions: 786-0, 48 h, read-out: Activity
Summary of the method: (§1)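 Five-dose assay: five concentrations from 10-fold or ½-log serial dilutions. Cells are plated at 5,000–40,000 per well according to doubling time, grown 24 h, then exposed 48 h at 37 °C, 5% CO₂. Fixed with cold 50% TCA (final addition) for 60 min at 4 °C and stained with 0.4% SRB in 1% acetic acid. Bound dye is solubilized in 10 mM Tris base and read at 515 nm. GI₅₀ is where [(Ti−Tz)/(C−Tz)]×100 = 50, with a time-zero plate as Tz.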

SK-MEL-28 = test: Growth inhibition of human SK-MEL-28 cells assessed as cell growth at 10^-8 M incubated for 48 hrs by sulforhodamine B assay; conditions: SK-MEL-28, 48 h, read-out: Activity
[1] = Growth inhibition of human UO31 cells assessed as cell growth at 10^-7 M incubated for 48 hrs by sulforhodamine B assay; conditions: UO-31, 48 h, read-out: Activity
[2] = Growth inhibition of human UACC62 cells assessed as cell growth at 10^-6 M incubated for 48 hrs by sulforhodamine B assay; conditions: UACC-62, 48 h, read-out: Activity
SR [3] = test: Growth inhibition of human SR cells assessed as cell growth at 10^-8 M incubated for 48 hrs by sulforhodamine B assay; conditions: read-out: Activity
[4] = Growth inhibition of human BT549 cells incubated for 48 hrs by sulforhodamine B assay; conditions: BT-549, 48 h; summary of the method: as §1
[5] = Growth inhibition of human HCT116 cells assessed as cell growth at 10^-7 M incubated for 48 hrs by sulforhodamine B assay; conditions: HCT-116, 48 h, read-out: Activity
Summary of the method: (§2)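 Cells seeded at 5,000–40,000/well according to doubling time and preincubated 24 h at 37 °C, 5% CO2. Time-zero plates were TCA-fixed. DMSO concentrate was diluted in medium with 50 µg/ml gentamicin to give five concentrations (10-fold or ½ log steps), then exposed 48 h. Cells were TCA-fixed, stained with 0.4% SRB and read at 515 nm. Percent growth was taken against time-zero and control; GI50, TGI and LC50 derived.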

SN12C [6] = test: Growth inhibition of human SN12C cells assessed as cell growth at 10^-5 M incubated for 48 hrs by sulforhodamine B assay; conditions: read-out: Activity
NCI-H460 = test: Growth inhibition of human NCI-H460 cells assessed as cell growth at 10 uM incubated for 48 hrs by sulforhodamine B assay; conditions: NCI-H460, 48 h, read-out: Activity
NCI-H322M = test: Growth inhibition of human NCI-H322M cells assessed as cell growth at 10^-6 M incubated for 48 hrs by sulforhodamine B assay; conditions: read-out: Activity
[7] = Growth inhibition of human HOP62 cells assessed as cell growth at 10 uM incubated for 48 hrs by sulforhodamine B assay; conditions: HOP-62, 48 h, read-out: Activity
[8] = Growth inhibition of human breast cancer cells incubated for 48 hrs by sulforhodamine B assay; conditions: Cancer cell lines; for CC50: read-out: LC50 (the source's name)
A549 = test: Growth inhibition of human A549/ATCC cells incubated for 48 hrs by sulforhodamine B assay; conditions: A549, 48 h; summary of the method: as §1
[9] = Growth inhibition of human LOXIMVI cells assessed as cell growth at 10^-5 M incubated for 48 hrs by sulforhodamine B assay; conditions: LOX IMVI, read-out: Activity
[10] = Growth inhibition of human COLO205 cells assessed as cell growth at 10^-6 M incubated for 48 hrs by sulforhodamine B assay; conditions: COLO 205, 48 h, read-out: Activity; summary of the method: as §2
MDA-MB-435 = test: Growth inhibition of human MDA-MB-435 cells assessed as cell growth at 10^-5 M incubated for 48 hrs by sulforhodamine B assay; conditions: MDA-MB-435, 48 h, read-out: Activity
[11] = Growth inhibition of human MOLT4 cells incubated for 48 hrs by sulforhodamine B assay; conditions: MOLT-4, 48 h
Summary of the method: (§3)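 Cells were plated at 5,000–40,000 per well according to doubling time and preincubated 24 h at 37 °C in 5% CO2; time-zero plates were then TCA-fixed. Five concentrations (10-fold or ½-log dilutions, DMSO stock) were incubated 48 h. Cells were TCA-fixed, stained with 0.4% SRB and read at 515 nm. GI50 was taken where [(Ti−Tz)/(C−Tz)]×100 = 50.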

SK-MEL-2 = test: Growth inhibition of human SK-MEL-2 cells assessed as cell growth at 10 uM incubated for 48 hrs by sulforhodamine B assay; conditions: SK-MEL-2, 48 h, read-out: Activity
[12] = Growth inhibition of human MOLT4 cells assessed as cell growth at 10^-6 M incubated for 48 hrs by sulforhodamine B assay; conditions: MOLT-4, 48 h, read-out: Activity
[13] = Growth inhibition of human OVCAR8 cells assessed as cell growth at 10 uM incubated for 48 hrs by sulforhodamine B assay; conditions: OVCAR-8, 48 h, read-out: Activity
SN12C [14] = test: Growth inhibition of human SN12C cells assessed as cell growth at 10 uM incubated for 48 hrs by sulforhodamine B assay; conditions: read-out: Activity
SR [15] = test: Growth inhibition of human SR cells assessed as cell growth at 10^-5 M incubated for 48 hrs by sulforhodamine B assay; conditions: read-out: Activity
M14 = test: Growth inhibition of human M14 cells assessed as cell growth at 10^-4 M incubated for 48 hrs by sulforhodamine B assay; conditions: M14, 48 h, read-out: Activity
NCI-H522 = test: Growth inhibition of human NCI-H522 cells incubated for 48 hrs by sulforhodamine B assay; conditions: NCI-H522, 48 h; summary of the method: as §3
[16] = Growth inhibition of human RXF393 cells assessed as cell growth at 10 uM incubated for 48 hrs by sulforhodamine B assay; conditions: RXF 393, 48 h, read-out: Activity
A498 = test: Growth inhibition of human A498 cells assessed as cell growth at 10^-7 M incubated for 48 hrs by sulforhodamine B assay; conditions: A498, 48 h, read-out: Activity; summary of the method: as §1
K562 = test: Growth inhibition of human K562 cells assessed as cell growth at 10^-4 M incubated for 48 hrs by sulforhodamine B assay; conditions: K562, 48 h, read-out: Activity
[17] = read-out: LC50 (the source's name)
[18] = read-out: pLC50 (the source's name) (converted)

Molecule `Fc1ccc(-c2nc(Nc3ccc(-c4nc5ccccc5[nH]4)cc3)nc(N3CCOCC3)n2)cc1` has a growth at 1 µM (786-0) of 73%, a growth at 0.01 µM (SK-MEL-28) of 101% and a growth at 0.1 µM [1] of 89%. The growth at 1 µM [2] was 86%, the growth at 0.01 µM (SR [3]) was 108% and the GI50 ([4]; read-out: GI50) was 1.74 µM. It also gave a TGI ([4]; read-out: TGI) of 4.07 µM, a GI50 ([4]; read-out: pGI50 (converted)) of 1.74 µM and a TGI ([4]; read-out: pTGI (converted)) of 4.07 µM. The growth at 0.1 µM [5] was 94%, the growth at 10 µM (SN12C [6]) was 12% and the growth at 10 µM (NCI-H460) was 0.13%. It also gave a growth at 1 µM (NCI-H322M) of 93%, a growth at 10 µM [7] of -27.3% and a GI50 [8] of 2.09 µM. It also gave a TGI [8] of 5.55 µM, a CC50 [8] of over 100 µM and a GI50 (A549; read-out: GI50) of 3.24 µM. For the same molecule, the CC50 (A549; [17]) was over 100 µM, the TGI (A549; read-out: TGI) was over 100 µM and the GI50 (A549; read-out: pGI50 (converted)) was 3.24 µM. It also gave a CC50 (A549; [18]) of over 100 µM, a TGI (A549; read-out: pTGI (converted)) of over 100 µM and a growth at 10 µM [9] of -73%. It also gave a growth at 1 µM [10] of 92%, a growth at 10 µM (MDA-MB-435) of -62% and a GI50 ([11]; read-out: GI50) of 2.15 µM. The CC50 [11, 17] was over 100 µM, the TGI ([11]; read-out: TGI) was 6.13 µM and the GI50 ([11]; read-out: pGI50 (converted)) was 2.14 µM. It also gave a CC50 [11, 18] of over 100 µM, a TGI ([11]; read-out: pTGI (converted)) of 6.17 µM and a growth at 10 µM (SK-MEL-2) of -19.2%. The growth at 1 µM [12] was 87%, the growth at 10 µM [13] was 39.2% and the growth at 10 µM (SN12C [14]) was 40.8%. It also gave a growth at 10 µM (SR [15]) of -15%, a growth at 100 µM (M14) of -80% and a GI50 (NCI-H522; read-out: GI50) of 2.36 µM. For the same molecule, the CC50 (NCI-H522; [17]) was over 100 µM, the TGI (NCI-H522; read-out: TGI) was 5.85 µM and the GI50 (NCI-H522; read-out: pGI50 (converted)) was 2.34 µM. The CC50 (NCI-H522; [18]) was over 100 µM, the TGI (NCI-H522; read-out: pTGI (converted)) was 5.89 µM and the growth at 10 µM [16] was -67.5%. The growth at 0.1 µM (A498) was 83%.
In the case of `c1ccc(-c2nc(Nc3ccc(-c4nc5ccccc5[nH]4)cc3)nc(N3CCOCC3)n2)cc1`, the growth at 1 µM (786-0) is reported as 9%, the growth at 0.01 µM (SK-MEL-28) is reported as 103% and the growth at 0.1 µM [1] is reported as 82%. For the same molecule, the growth at 1 µM [2] was 84%, the growth at 0.01 µM (SR [3]) was 100% and the growth at 100 µM (K562) was -55%. For the same molecule, the GI50 ([4]; read-out: GI50) was 1.98 µM, the CC50 [4, 17] was 7.68 µM and the TGI ([4]; read-out: TGI) was 3.9 µM. It also gave a GI50 ([4]; read-out: pGI50 (converted)) of 2 µM, a CC50 [4, 18] of 7.76 µM and a TGI ([4]; read-out: pTGI (converted)) of 3.89 µM. For the same molecule, the growth at 0.1 µM [5] was 100%, the growth at 10 µM (SN12C [6]) was -60% and the growth at 10 µM (NCI-H460) was -67.2%. It also gave a growth at 1 µM (NCI-H322M) of 86%, a growth at 10 µM [7] of -64.5% and a GI50 [8] of 1.63 µM. It also gave a TGI [8] of 4.08 µM, a CC50 [8] of 8.74 µM and a GI50 (A549; read-out: GI50) of 1.95 µM. The CC50 (A549; [17]) was 8.25 µM, the TGI (A549; read-out: TGI) was 4.01 µM and the GI50 (A549; read-out: pGI50 (converted)) was 1.95 µM. The CC50 (A549; [18]) was 8.32 µM, the TGI (A549; read-out: pTGI (converted)) was 3.98 µM and the growth at 10 µM [9] was -61%. It also gave a growth at 1 µM [10] of 72%, a growth at 10 µM (MDA-MB-435) of -90% and a GI50 ([11]; read-out: GI50) of 1.33 µM. It also gave a CC50 [11, 17] of 9.35 µM, a TGI ([11]; read-out: TGI) of 3.53 µM and a GI50 ([11]; read-out: pGI50 (converted)) of 1.32 µM. For the same molecule, the CC50 [11, 18] was 9.33 µM, the TGI ([11]; read-out: pTGI (converted)) was 3.55 µM and the growth at 10 µM (SK-MEL-2) was -52.7%. The growth at 1 µM [12] was 65%, the growth at 10 µM [13] was -50.4% and the growth at 10 µM (SN12C [14]) was -62.8%. For the same molecule, the growth at 10 µM (SR [15]) was -26%, the growth at 100 µM (M14) was -79% and the GI50 (NCI-H522; read-out: GI50) was 2.1 µM. It also gave a CC50 (NCI-H522; [17]) of 7.33 µM, a TGI (NCI-H522; read-out: TGI) of 3.92 µM and a GI50 (NCI-H522; read-out: pGI50 (converted)) of 2.09 µM. For the same molecule, the CC50 (NCI-H522; [18]) was 7.41 µM, the TGI (NCI-H522; read-out: pTGI (converted)) was 3.89 µM and the growth at 10 µM [16] was -75.1%. The growth at 0.1 µM (A498) was 84%.
